From ChEMBL document CHEMBL3856229, “Hybrid Antibiotic Overcomes Resistance in P. aeruginosa by Enhancing Outer Membrane Penetration and Reducing Efflux” (J Med Chem, 2016)
Active and inactive are the calls of the source. No cut-off for these calls is given here.

Experiments:
Staphylococcus aureus = assay: Antibacterial activity against methicillin-resistant Staphylococcus aureus ATCC 33592 after 24 hrs by microtitre broth dilution method; format: functional; conditions: ATCC 33592, 24 h
Enterococcus faecalis = assay: Antibacterial activity against Enterococcus faecalis ATCC 29212 after 24 hrs by microtitre broth dilution method; format: functional; conditions: ATCC 29212, 24 h
Enterococcus faecium = assay: Antibacterial activity against Enterococcus faecium ATCC 27270 after 24 hrs by microtitre broth dilution method; format: functional; conditions: ATCC 27270, 24 h
Escherichia coli [1] = assay: Antibacterial activity against gentamicin/tobramycin/ciprofloxacin-resistant Escherichia coli isolate CANWARD-2011 97615 harboring AAC3-2A after 24 hrs by microtitre broth dilution method; format: functional; conditions: isolate CANWARD-2011 97615, 24 h
Pseudomonas aeruginosa [2] = assay: Antibacterial activity against multidrug/extremely drug-resistant/colistin-susceptible Pseudomonas aeruginosa isolate 100036; format: functional
Pseudomonas aeruginosa [3] = assay: Antibacterial activity against multidrug/extremely drug-resistant/colistin-susceptible Pseudomonas aeruginosa isolate 101885; format: functional
Pseudomonas aeruginosa [4] = assay: Antibacterial activity against multidrug/extremely drug-resistant/colistin-susceptible Pseudomonas aeruginosa isolate 259-96918; format: functional
Pseudomonas aeruginosa [5] = assay: Antibacterial activity against multidrug/extremely drug-resistant/colistin-susceptible Pseudomonas aeruginosa isolate 260-97103; format: functional
Pseudomonas aeruginosa [6] = assay: Antibacterial activity against multidrug-resistant/tobramycin-susceptible Pseudomonas aeruginosa isolate 86053; format: functional
Pseudomonas aeruginosa [7] = assay: Antibacterial activity against multidrug-resistant/tobramycin-susceptible Pseudomonas aeruginosa isolate 86067; format: functional
Pseudomonas aeruginosa [8] = assay: Antibacterial activity against multidrug-resistant/tobramycin-susceptible Pseudomonas aeruginosa isolate 86079; format: functional
Pseudomonas aeruginosa [9] = assay: Antibacterial activity against multidrug-resistant/tobramycin-susceptible Pseudomonas aeruginosa isolate 92014; format: functional
Pseudomonas aeruginosa [10] = assay: Antibacterial activity against multidrug-resistant/tobramycin-susceptible Pseudomonas aeruginosa isolate 108590; format: functional
Escherichia coli [11] = assay: Antibacterial activity against fluoroquinolone resistant Escherichia coli isolate 87164 harboring beta-lactamase CTX-M-15/TEM-1; format: functional
Escherichia coli [12] = assay: Antibacterial activity against fluoroquinolone resistant Escherichia coli isolate 90087 harboring beta-lactamase CTX-M-15/OXA-1; format: functional
Escherichia coli [13] = assay: Antibacterial activity against fluoroquinolone resistant Escherichia coli isolate 91191 harboring beta-lactamase CTX-M-14/TEM-1; format: functional
Escherichia coli [14] = assay: Antibacterial activity against fluoroquinolone resistant Escherichia coli isolate 92756 harboring beta-lactamase CTX-M-14/TEM-1; format: functional
Escherichia coli [15] = assay: Antibacterial activity against fluoroquinolone resistant Escherichia coli isolate 98550 harboring beta-lactamase CTX-M-15/OXA-1; format: functional
Escherichia coli [16] = assay: Antibacterial activity against fluoroquinolone resistant Escherichia coli isolate 95882 harboring beta-lactamase KPC-3/TEM-1; format: functional
[17] = Cytotoxicity against human DU145 cells assessed as reduction in cell viability after 48 hrs by MTS assay; format: toxicity, cell-based, DU-145
[18] = Toxicity in Galleria mellonella upto 96 hrs
In short: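 Tolerability test in Galleria mellonella larvae, injected with doses up to a maximum of 600 mg/kg.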

Pseudomonas aeruginosa [19] = assay: Antibacterial activity against extremely drug-resistant Pseudomonas aeruginosa isolate 104354 infected in Galleria mellonella assessed as larvae survival administered as single dose measured after 24 to 96 hrs; format: functional
In short: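 Galleria mellonella larvae were infected with 10^6 CFU of XDR P. aeruginosa #104354, resistant to all antipseudomonal classes except colistin. A single injected drug dose was given 2 h post-infection: 50 mg/kg with survival read at 24 h, or 75 mg/kg with survival read at 96 h. Controls were infected untreated larvae and PBS-injected larvae. Two independent experiments of 15 larvae each (n = 30).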

Pseudomonas aeruginosa [20] = assay: Antibacterial activity against Pseudomonas aeruginosa PAO1 assessed as fractional inhibitory concentration index after 18 hrs in presence of vancomycin by checkerboard method; format: functional
In short: (§1)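 Checkerboard combinations of the hybrid with each partner antibiotic were tested against P. aeruginosa PAO1. Interaction is expressed as the fractional inhibitory concentration (FIC) index: ≤0.5 means synergy, 1–2 no interaction, ≥4 antagonism.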

Pseudomonas aeruginosa [21] = assay: Antibacterial activity against Pseudomonas aeruginosa PAO1 assessed as fractional inhibitory concentration index after 18 hrs in presence of chloramphenicol by checkerboard method; format: functional; in short: as §1
Pseudomonas aeruginosa [22] = assay: Antibacterial activity against Pseudomonas aeruginosa PAO1 assessed as fractional inhibitory concentration index after 18 hrs in presence of moxifloxacin by checkerboard method; format: functional; in short: as §1
Pseudomonas aeruginosa [23] = assay: Antibacterial activity against Pseudomonas aeruginosa PAO1 assessed as fractional inhibitory concentration index after 18 hrs in presence of meropenem by checkerboard method; format: functional; in short: as §1
Pseudomonas aeruginosa [24] = assay: Antibacterial activity against Pseudomonas aeruginosa PAO1 assessed as fractional inhibitory concentration index after 18 hrs in presence of gentamicin by checkerboard method; format: functional; in short: as §1
Pseudomonas aeruginosa [25] = assay: Potentiation of ciprofloxacin induced antibacterial activity against multidrug/extremely drug-resistant Pseudomonas aeruginosa isolate PA259-96918 assessed as ciprofloxacin MIC at <= […] ug/ml (reference value: […] ug/ml); format: functional
Pseudomonas aeruginosa [26] = assay: Potentiation of ciprofloxacin induced antibacterial activity against multidrug/extremely drug-resistant Pseudomonas aeruginosa isolate PA260-97103 assessed as ciprofloxacin MIC at <= […] ug/ml (reference value: […] to […] ug/ml); format: functional
Pseudomonas aeruginosa [27] = assay: Potentiation of ciprofloxacin induced antibacterial activity against pandrug-resistant Pseudomonas aeruginosa isolate 91433 assessed as ciprofloxacin MIC at <= […] ug/ml (reference value: 4 to 8 ug/ml); format: functional
Pseudomonas aeruginosa [28] = assay: Potentiation of ciprofloxacin induced antibacterial activity against pandrug-resistant Pseudomonas aeruginosa isolate 101243 assessed as ciprofloxacin MIC at <= […] ug/ml (reference value: 2 ug/ml); format: functional
Pseudomonas aeruginosa [29] = assay: Potentiation of moxifloxacin induced antibacterial activity against pandrug-resistant Pseudomonas aeruginosa isolate 91433 assessed as moxifloxacin MIC at <= […] ug/ml (reference value: 8 to […] ug/ml); format: functional
Pseudomonas aeruginosa [30] = assay: Antibacterial activity against multidrug/extremely drug-resistant Pseudomonas aeruginosa isolate PA264-104354 in presence of <= 4 ug/ml of ciprofloxacin (reference value: 4 ug/ml); format: functional
Pseudomonas aeruginosa [31] = assay: Antibacterial activity against multidrug/extremely drug-resistant Pseudomonas aeruginosa isolate PA264-104354 in presence of <= 4 ug/ml of moxifloxacin (reference value: 4 ug/ml); format: functional
Pseudomonas aeruginosa [32] = assay: Antibacterial activity against pandrug-resistant Pseudomonas aeruginosa isolate 91433 in presence of <= 4 ug/ml of moxifloxacin (reference value: 8 ug/ml); format: functional
Pseudomonas aeruginosa [33] = assay: Antibacterial activity against pandrug-resistant Pseudomonas aeruginosa isolate 101243 in presence of <= 4 ug/ml of moxifloxacin (reference value: 8 ug/ml); format: functional
Pseudomonas aeruginosa [34] = assay: Induction of cytoplasmic membrane depolarization in Pseudomonas aeruginosa PAO1 by DiSC3(5) dye based fluorescence assay; format: functional
Pseudomonas aeruginosa [35] = assay: Antimicrobial activity against Pseudomonas aeruginosa PAO200; format: functional
In short: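 MIC (µg/mL) determined in PAO200, a PAO1-derived MexAB-OprM deletion strain used to assess efflux effects.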

Pseudomonas aeruginosa [36] = assay: Induction of inner membrane permeabilization in Pseudomonas aeruginosa PAO1 assessed as accumulation of propidium iodide at 8 ug/ml after 3 to 4 hrs by fluorescence microscopy; format: functional
In short: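 PAO1 cells were treated with 8 µg/mL for 3 h at 37 °C, then stained with the membrane-impermeable nucleic-acid dye propidium iodide. Fluorescence microscopy and DIC imaging were compared against untreated cells.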

## COc1c(N2C[C@@H]3CCCN(CCCCCCCCCCCCO[C@@H]4[C@@H](O[C@H]5O[C@H](CO)[C@@H](O)[C@H](N)[C@H]5O)[C@H](N)C[C@H](N)[C@H]4O[C@H]4O[C@H](CN)[C@@H](O)C[C@H]4N)[C@@H]3C2)c(F)cc2c(=O)c(C(=O)O)cn(C3CC3)c12.Cl.Cl.Cl.Cl.Cl
Staphylococcus aureus
  MIC: 1 µg/mL
Enterococcus faecalis
  MIC: 4 µg/mL
Enterococcus faecium
  MIC: 16 µg/mL
Escherichia coli [1]
  MIC: 128 µg/mL
Pseudomonas aeruginosa [2]
  MIC: 8 µg/mL
Pseudomonas aeruginosa [3]
  MIC: 8 µg/mL
Pseudomonas aeruginosa [4]
  MIC: 2 µg/mL
Pseudomonas aeruginosa [5]
  MIC: 1 µg/mL
Pseudomonas aeruginosa [6]
  MIC: 4 µg/mL
Pseudomonas aeruginosa [7]
  MIC: 4 µg/mL
Pseudomonas aeruginosa [8]
  MIC: 4 µg/mL
Pseudomonas aeruginosa [9]
  MIC: 4 µg/mL
Pseudomonas aeruginosa [10]
  MIC: 2 µg/mL
Escherichia coli [11]
  MIC: ≥ 64 µg/mL
Escherichia coli [12]
  MIC: ≥ 64 µg/mL
Escherichia coli [13]
  MIC: ≥ 64 µg/mL
Escherichia coli [14]
  MIC: ≥ 64 µg/mL
Escherichia coli [15]
  MIC: ≥ 64 µg/mL
Escherichia coli [16]
  MIC: ≥ 64 µg/mL
[17]
  CC50 at 48 h: > 30 µM
[18]
  MTD at 96 h: 600 mg/kg
Pseudomonas aeruginosa [19]
  Activity: Dose-dependent effect
Pseudomonas aeruginosa [20]
  fractional inhibitory concentration index (FICI): 0.26
Pseudomonas aeruginosa [21]
  fractional inhibitory concentration index (FICI): 0.15
Pseudomonas aeruginosa [22]
  fractional inhibitory concentration index (FICI): 0.18
Pseudomonas aeruginosa [23]
  fractional inhibitory concentration index (FICI): 2
Pseudomonas aeruginosa [24]
  fractional inhibitory concentration index (FICI): 5
Pseudomonas aeruginosa [25]
  MIC: < 1 µg/mL
Pseudomonas aeruginosa [26]
  MIC: 1 µg/mL
Pseudomonas aeruginosa [27]
  MIC: 0.25 µg/mL
Pseudomonas aeruginosa [28]
  MIC: 0.06 µg/mL
Pseudomonas aeruginosa [29]
  MIC: 0.12 µg/mL
Pseudomonas aeruginosa [30]
  MIC: < 0.5 µg/mL
Pseudomonas aeruginosa [31]
  MIC: < 1 µg/mL
Pseudomonas aeruginosa [32]
  MIC: < 1 µg/mL
Pseudomonas aeruginosa [33]
  MIC: < 1 µg/mL
Pseudomonas aeruginosa [34]
  Activity: Dose-dependent effect
Pseudomonas aeruginosa [35]
  MIC: 4 µg/mL
Pseudomonas aeruginosa [36]
  Activity: Active
